For experiment [1], the target named is T1, 5-hydroxytryptamine receptor 3A (Cavia porcellus, UniProt O70212).
T1 sequence (O70212 whole entry): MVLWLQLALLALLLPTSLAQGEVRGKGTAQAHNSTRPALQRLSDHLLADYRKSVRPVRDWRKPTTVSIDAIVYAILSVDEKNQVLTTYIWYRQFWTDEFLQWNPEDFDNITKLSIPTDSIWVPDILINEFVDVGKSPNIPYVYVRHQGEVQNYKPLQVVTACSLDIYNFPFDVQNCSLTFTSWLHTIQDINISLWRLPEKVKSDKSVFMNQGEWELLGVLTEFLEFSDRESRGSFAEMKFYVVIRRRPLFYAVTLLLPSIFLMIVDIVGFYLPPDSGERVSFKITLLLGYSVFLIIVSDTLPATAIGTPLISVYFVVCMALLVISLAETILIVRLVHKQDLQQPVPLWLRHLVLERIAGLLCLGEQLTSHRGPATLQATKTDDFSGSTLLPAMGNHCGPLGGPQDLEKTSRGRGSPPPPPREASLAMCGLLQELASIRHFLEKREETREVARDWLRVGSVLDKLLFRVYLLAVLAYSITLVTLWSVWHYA
The experiment is described as follows: Antagonist activity at 5-HT3 receptor in guinea pig ileum muscle. The experiment is classed as functional, tissue-based. The settings on record: read-out: pA2 (converted). In short, it runs like this: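 Longitudinal muscle myenteric plexus preparation from ileum of male Dunkin Hartley guinea pigs (350-400 g); antagonism measured against the 5-HT3 agonist 2-methyl-5-HT and expressed as pA2 by literature methods; mean of two separate experiments.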

In experiment [2] the test system is Mus musculus. The experiment is described as follows: Antidepressant activity in mouse assessed as immobility time at 1 mg/kg, ip by forced swimming test. It counts as functional. Conditions: route intraperitoneal.
Experiment [3] concerns Mus musculus. In words: Antipsychotic activity in Swiss Albino mouse assessed as spontaneous locomotor score at 1 mg/kg, ip measured for 10 mins by actophotometer. The experiment is classed as functional. Conditions: route intraperitoneal. An outline of the steps:
(§1)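 Swiss Albino mice (23 ± 2 g) given compound intraperitoneally in 10% PEG-400 in water; spontaneous locomotor activity counted in an actophotometer over 10 min as locomotor score; n = 8 per group, mean; one-way ANOVA with Dunnett's test versus vehicle-treated group.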

For experiment [4], the system named is Mus musculus. In words: Antidepressant activity in Swiss Albino mouse assessed as immobility time at 0.5 mg/kg, ip by forced swimming test (reference value: 165.6 +/- 03.2 sec). The experiment is classed as functional. The settings on record: route intraperitoneal.
Experiment [5] deals with Mus musculus. In words: Antidepressant activity in Swiss Albino mouse assessed as immobility time at 2 mg/kg, ip by forced swimming test. The experiment is classed as functional. Conditions: route intraperitoneal.
Experiment [6] concerns Mus musculus. The experiment is described as follows: Antipsychotic activity in Swiss Albino mouse assessed as spontaneous locomotor score at 0.5 mg/kg, ip measured for 10 mins by actophotometer. The experiment is classed as functional. The settings on record: route intraperitoneal. In short, it runs like this:
as §1

The subject of experiment [7] is Mus musculus. The experiment is described as follows: Antipsychotic activity in Swiss Albino mouse assessed as spontaneous locomotor score at 2 mg/kg, ip measured for 10 mins by actophotometer. The experiment is classed as functional. Conditions: route intraperitoneal. An outline of the steps:
as §1

Take `CCOc1nc2ccccc2nc1C(=O)N1CCN(c2ccccc2)CC1`: in experiment [1], the Kb is 10000 nM. The Time in the experiment with Mus musculus [2] worked out at 134 s. Moreover, the Activity in the experiment with Mus musculus [3] turned out to be 382 score.
Consider `CCOc1nc2ccccc2nc1C(=O)N1CCN(c2ccc(OC)cc2)CC1`, for which the Kb in experiment [1] is 158 nM. The values for the Time in the experiment on Mus musculus [2], in the experiment with Mus musculus [4] and in the experiment on Mus musculus [5] were 114.6 s, 159 s and 121.6 s, respectively. Besides, the Activity with Mus musculus [3] came to 356 score; in the experiment on Mus musculus [6], 352 score; with Mus musculus [7] it was 361 score.
As to `CCOc1nc2ccccc2nc1C(=O)N1CCN(c2cccc(C(F)(F)F)c2)CC1`, in experiment [1], the Kb is 7940 nM. Besides, in the experiment on Mus musculus [2], the Time stood at 148 s. Moreover, in the experiment on Mus musculus [3], the Activity came out at 356 score.
Regarding `CCOc1nc2ccccc2nc1C(=O)N1CCN(c2ccccc2OC)CC1`, the Kb in experiment [1] was 100 nM. Further, the Time with Mus musculus [2] stood at 113.3 s; in the experiment with Mus musculus [4] it was 115.3 s; in the experiment on Mus musculus [5] it was 122 s. Also, the Activity in the experiment with Mus musculus [3] came to 360 score; in the experiment with Mus musculus [6] it was 351 score; with Mus musculus [7] it was 366 score.
On to `CCOc1nc2ccccc2nc1C(=O)N1CCN(Cc2ccccc2)CC1`, for which, in experiment [1], the Kb is 25100 nM. Moreover, in the experiment on Mus musculus [2], the Time came out at 160 s. Also, the Activity in the experiment on Mus musculus [3] amounted to 366 score.
`Cc1nccn1CC1CCc2c(c3ccccc3n2C)C1=O` (stereo not drawn) [ONDANSETRON]: the results for the Time in the experiment with Mus musculus [2], with Mus musculus [4] and in the experiment on Mus musculus [5] were 100.4 s, 130.2 s and 95.1 s, respectively. Besides, the Activity is 388 score in the experiment on Mus musculus [3], 368 score in the experiment with Mus musculus [6] and 400 score in the experiment on Mus musculus [7].
Take `CCOc1nc2ccccc2nc1C(=O)NCCN(C)C`: in experiment [1], the Kb is 126 nM. In addition, the figures for the Time in the experiment on Mus musculus [2], in the experiment with Mus musculus [4] and in the experiment on Mus musculus [5] were 117.7 s, 133.6 s and 96 s, respectively. Also, the Activity amounted to 349 score with Mus musculus [3], 345 score in the experiment with Mus musculus [6] and 343 score in the experiment with Mus musculus [7].
`CCOc1nc2ccccc2nc1C(=O)Nc1ccc(N(CC)CC)cc1`: the Kb in experiment [1] was 10000 nM. Also, the Time in the experiment with Mus musculus [2] came out at 145 s. In the experiment on Mus musculus [3], the Activity was determined as 374 score.
Consider `CCOc1nc2ccccc2nc1C(=O)N1CCN(CC)CC1`, for which the Kb in experiment [1] was 31.6 nM. Moreover, the Time in the experiment on Mus musculus [2] worked out at 98 s; in the experiment on Mus musculus [4], 159.3 s; with Mus musculus [5], 128 s. Further, the Activity turned out to be 360 score with Mus musculus [3], 349 score with Mus musculus [6] and 352 score with Mus musculus [7].
Regarding `CCOc1nc2ccccc2nc1C(=O)Nc1cccnc1`, the Kb in experiment [1] was 15800 nM. Further, the Time in the experiment with Mus musculus [2] is 144 s. Moreover, the Activity with Mus musculus [3] was determined as 365 score.
Take `CCOc1nc2ccccc2nc1C(=O)N1CCN(C)CC1`: the Kb in experiment [1] was 20 nM. Also, the values for the Time in the experiment with Mus musculus [2], with Mus musculus [4] and in the experiment with Mus musculus [5] were 94 s, 125 s and 130 s, respectively. Also, the Activity in the experiment on Mus musculus [3] came to 350 score; in the experiment with Mus musculus [6], 353 score; in the experiment on Mus musculus [7], 356 score.
On to `CCOc1nc2ccccc2nc1C(=O)NCCc1c[nH]c2ccccc12`, for which the Kb in experiment [1] is 63.1 nM. Further, the values for the Time in the experiment with Mus musculus [2], in the experiment on Mus musculus [4] and in the experiment with Mus musculus [5] were 104 s, 150.3 s and 79.3 s, respectively. The values for the Activity with Mus musculus [3], in the experiment with Mus musculus [6] and in the experiment on Mus musculus [7] were 350 score, 366 score and 355 score, respectively.
For `CCOc1nc2ccccc2nc1C(=O)N1CCN(c2cccc(Cl)c2)CC1`, the Kb in experiment [1] was 251 nM. For the same molecule, the Time was 110.6 s in the experiment on Mus musculus [2], 83.6 s in the experiment with Mus musculus [4] and 76.6 s in the experiment with Mus musculus [5]. Also, the Activity came out at 352 score in the experiment on Mus musculus [3], 361 score with Mus musculus [6] and 358 score in the experiment on Mus musculus [7].
Consider `CCOc1nc2ccccc2nc1C(=O)NCCN(CC)CC`, for which the Kb in experiment [1] was 20000 nM. Moreover, the Time in the experiment on Mus musculus [2] is 162 s. For the same molecule, in the experiment on Mus musculus [3], the Activity came to 362 score.
As for `CCOc1nc2ccccc2nc1C(=O)N1CCN(c2ccc(Cl)cc2)CC1`, the Kb in experiment [1] was 1000 nM. Moreover, the Time in the experiment with Mus musculus [2] was 146.6 s. The Activity in the experiment with Mus musculus [3] is 364 score.
For `C=CCN1CCN(C(=O)c2nc3ccccc3nc2OCC)CC1`, the Kb in experiment [1] was 158 nM. Also, the values for the Time in the experiment with Mus musculus [2], in the experiment on Mus musculus [4] and in the experiment with Mus musculus [5] were 127 s, 152 s and 118 s, respectively. Moreover, the Activity was 360 score with Mus musculus [3], 345 score in the experiment on Mus musculus [6] and 352 score in the experiment with Mus musculus [7].

The values above are taken from ChEMBL document CHEMBL1667839, “Discovery of new anti-depressants from structurally novel 5-HT3 receptor antagonists: design, synthesis and pharmacological evaluation of 3-ethoxyquinoxalin-2-carboxamides” (Bioorg Med Chem Lett, 2011).
